bIAP act: bovine intestinal alkaline phosphatase activators, primary screen, biochemical, bovine IAP, CDP-star luminescence | alkaline phosphatase, intestinal [Bos taurus] | purified bovine IAP, 30 min; stronger effect = higher value; fold of DMSO-control signal, blank-subtracted | hit rate 0.17% among 200,000 | activation factor at 20 µM;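 active = activation factor of 2 or more at 20 µM, a signal rise over negative controls twice the positive control's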
hIAP block: human IAP inhibitors, primary screen, biochemical, luminescence, uHTS | Intestinal-type alkaline phosphatase (Homo sapiens), P09923 | purified IAP, CDP-Star luminescence, 30 min | inhibition, % at 10 µM | hit rate 0.12% among 330,000;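 active = inhibition reaching a set limit with compound at 10 µM in the primary screen, cut at about 35% in these data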;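 also: plate controls were DMSO wells with enzyme for no effect and no-enzyme buffer wells for full effect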
Target sequence (P09923 whole entry, looked up): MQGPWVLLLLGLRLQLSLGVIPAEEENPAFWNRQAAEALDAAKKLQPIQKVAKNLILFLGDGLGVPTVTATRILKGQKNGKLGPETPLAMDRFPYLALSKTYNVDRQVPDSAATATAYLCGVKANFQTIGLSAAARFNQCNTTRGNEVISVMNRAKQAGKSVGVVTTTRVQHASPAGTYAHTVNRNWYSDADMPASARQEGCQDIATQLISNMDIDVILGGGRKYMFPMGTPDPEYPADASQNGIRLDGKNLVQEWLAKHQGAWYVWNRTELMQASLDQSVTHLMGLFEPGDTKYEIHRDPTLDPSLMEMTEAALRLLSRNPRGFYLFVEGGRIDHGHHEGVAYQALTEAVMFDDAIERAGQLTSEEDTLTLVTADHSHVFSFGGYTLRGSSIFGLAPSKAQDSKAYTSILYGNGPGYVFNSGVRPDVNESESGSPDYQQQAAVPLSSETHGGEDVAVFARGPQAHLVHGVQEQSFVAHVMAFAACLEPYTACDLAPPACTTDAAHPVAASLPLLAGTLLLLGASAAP
mIAP activ: activators of mouse IAP, primary screen, biochemical, luminescence, uHTS. intestinal alkaline phosphatase [Mus musculus]. muIAP, CDP-Star luminescence, 30 min; stronger effect = higher value; 1 = vehicle-only enzyme signal, 0 = enzyme-free wells. activation factor at 10 µM. hit rate 0.24% among 330,000;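 active = activation factor of at least 2 at 20 µM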
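System: mouse IAP enzyme. Reagent: CDP-Star chemiluminescent phosphatase substrate. Benchmarks: DMSO wells, no-enzyme wells. Times: 30 min enzyme-substrate-compound incubation at room temperature. Detection: luminescence from enzymatic CDP-Star hydrolysis. Doses: test compounds delivered from DMSO solution.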
bIAP inh: bovine intestinal alkaline phosphatase inhibitors, primary screen, selectivity assay for TNAP inhibitor project, biochemical, bovine IAP, CDP-star luminescence; alkaline phosphatase, intestinal [Bos taurus]; purified bovine IAP, 30 min; inhibition, % at 20 µM; 190,000 tested, under 10 active;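 active = over 50% inhibition of intestinal alkaline phosphatase at 20 µM in the single-dose screen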
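Assay system: bovine IAP enzyme; medium: DEA buffer 100 mM, pH 9.8, with MgCl2 1.0 mM, ZnCl2 0.02 mM; doses: 20 µM single dose; incubation: enzyme reaction for 30 min at room temperature; detection: CDP-star luminescence signal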
hIAP act: human IAP activators, primary screen, biochemical, luminescence, uHTS; purified human IAP, CDP-Star luminescence, 30 min; stronger effect = higher value; 1 = vehicle-only enzyme, 0 = enzyme-free background; activation factor at 10 µM; hit rate 0.16% among 330,000; AID 2524, 2010;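 active = activation factor of the enzyme at least 2-fold when tested at 20 µM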
mIAP inh: inhibitors of mouse IAP, primary screen, biochemical, luminescence, uHTS. intestinal alkaline phosphatase [Mus musculus]. purified mouse IAP, CDP-Star luminescence, 30 min. inhibition, % at 10 µM. hit rate 0.2% among 330,000;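 active = inhibition of at least 40% at 10 µM in the primary screen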;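 also: plate controls were DMSO with enzyme for no effect and no enzyme wells for full effect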
hIAP act confirm: human IAP activators, confirmation, biochemical, luminescence, single concentration, uHTS hits. shares compounds with hIAP act. purified IAP, CDP-Star luminescence, 30 min; stronger effect = lower value. activation (%Activity, negative = activation), % at 8.3 µM. hit rate 10% among 880. AID 434926, 2010;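 active = at least twofold enzyme activation in any of six single-dose repeats, which the averaged readout prints as negative percent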
mIAP inh confirm: inhibitors of mouse IAP, confirmation, biochemical, luminescence, single concentration | hit rate 4.7% among 11,000 | inhibition, % at 10 µM | AID 434971, 2010 | purified mouse IAP, CDP-Star luminescence, 30 min | shares compounds with mIAP inh;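 active = inhibition of at least 40% at 10 µM in either of the two replicates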;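 also: plate controls were DMSO wells with enzyme for no effect and buffer wells lacking enzyme for full effect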
Starred values were filed as active, the others as inactive; · = no result shown. Sampled rows, rich in hits. Any-hit rate of the full collection: about 0.72%.

SMILES | bIAP act | hIAP block | mIAP activ | bIAP inh | hIAP act | mIAP inh | mIAP inh confirm | others
O=C1NC(=O)N(c2ccccc2)C(=O)/C1=C\c1ccc([N+](=O)[O-])o1 | · | -16 | 0.53 | · | 1.2 | 47* | 59*
C[C@]12CCC3C(CC[C@H]4C[C@H](O)CC[C@]34C)C1[C@@H](O)C[C@@H]2O (some centres undefined) | · | 15 | 1 | · | 0.85 | 0 | ·
COc1ccc(OC)c(N2C(=O)NC(=O)/C(=C\c3ccc([N+](=O)[O-])s3)C2=O)c1 | 1 | 16 | 0.72 | -2 | 0.84 | 28 | ·
C/C=C(\C)C(=O)OC1C(C)=C2C(C1OC(=O)CCCCC)C(C)(OC(C)=O)CC(OC(=O)CCC)C1(O)C2OC(=O)C1(C)O (centres undefined) | · | -6 | 0.83 | · | 1.1 | 17 | ·
O=C1NC(=O)N(c2ccccc2)C(=O)/C1=C\c1ccc([N+](=O)[O-])s1 | · | 2 | 0.59 | · | 0.98 | 41* | 53*
O=C(O)Cn1cc(/C=C2\C(=O)NC(=O)N(Cc3ccco3)C2=O)c2ccccc21 | 1.1 | 1 | 0.43 | -8 | 0.99 | 57* | 58*
O=C1NC(=S)NC(=O)C1=Cc1ccc(Br)s1 | · | -6 | 0.4 | · | 1.1 | 60* | 76*
CCN1C(=O)C(=Cc2ccc(C)s2)C(=O)N(CC)C1=S | 0.9 | 9 | 0.89 | 13 | 0.91 | 11 | ·
CNS(=O)(=O)c1ccc(-c2ccc(C=C3C(=O)NC(=O)NC3=O)o2)cc1 | · | 9 | 0.81 | · | 0.91 | 19 | ·
CN1C(=O)NC(=O)/C(=C/c2ccc([N+](=O)[O-])o2)C1=O | · | 12 | 0.58 | · | 0.88 | 42* | 42*
CCN(CC)c1ccc(/C=C2\C(=O)NC(=O)N(Cc3ccco3)C2=O)cc1 | 0.9 | 5 | 0.51 | 14 | 0.95 | 49* | 53*
CN1C(=O)NC(=O)/C(=C/c2ccc([N+](=O)[O-])s2)C1=O | · | 0 | 0.54 | · | 1 | 46* | 45*
CCOP(=S)(OCC)Oc1nc(Cl)c(Cl)cc1Cl | · | -3 | 0.78 | · | 1 | 22 | ·
N#CC(C#N)=Cc1ccc(O)c(O)c1 | · | 33 | 0.54 | · | 0.67 | 46* | 66*
COc1ccccc1C(=O)Nc1ccc2c(c1)CC1(C(=O)N(C)C(=O)N(C)C1=O)C1CCCN21 (centres undefined) | · | -5 | 0.98 | · | 1 | 2 | ·
C=CCn1c(C)c(C=C2C(=O)NC(=O)NC2=O)c2ccccc21 | · | 7 | 0.84 | · | 0.93 | 16 | ·
CN1C(=O)NC(=O)/C(=C\c2ccc([N+](=O)[O-])o2)C1=O | 1 | 11 | 0.56 | 2 | 0.89 | 44* | 56*
CCOC(=O)C1CCN(C(C)C(=O)c2c[nH]c3ccccc23)CC1 (centres undefined) | · | -10 | 1.1 | · | 1.1 | -7 | ·
NS(=O)(=O)c1ccc(-c2ccc(C=C3C(=O)NC(=S)NC3=O)o2)cc1 | · | 7 | 0.22 | · | 0.93 | 78* | 72*
Cc1ccc(/C=C2/C(=O)NC(=O)N(C)C2=O)cc1 | 1 | -13 | 0.99 | -5 | 1.1 | 1 | ·
O=C1NC(=O)N(Cc2ccc(F)cc2)C(=O)/C1=C\C=C\c1ccco1 | · | 1 | 0.41 | · | 0.99 | 59* | 61*
CCN(CC)c1ccc(/C=C2/C(=O)NC(=O)N(CC3CCCO3)C2=O)cc1 (centres undefined) | 1 | 9 | 0.97 | 1 | 0.91 | 3 | ·
CC1=C2[C@@H]3OC(=O)[C@H](C)C3CC[C@@]2(C)C=CC1=O (some centres undefined) | · | -4 | 1 | · | 1 | -2 | ·
NS(=O)(=O)c1ccc(-c2ccc(C=C3C(=O)NC(=O)NC3=O)o2)cc1 | · | 7 | 0.35 | · | 0.93 | 64* | ·
O=C1NC(=O)N(Cc2ccccc2)C(=O)/C1=C\c1ccco1 | 1.1 | 9 | 0.93 | -14 | 0.91 | 7 | ·
SMILES | bIAP act | hIAP block | mIAP activ | bIAP inh | hIAP act | mIAP inh | mIAP inh confirm | others
O=C(Nc1cccc(Cl)c1)OC1CN2CCC1CC2 (centres undefined) | · | 7 | 4.4* | · | 0.93 | -342 | ·
O=C(COc1ccc(Br)cc1)N1CCN(Cc2ccc3c(c2)OCO3)CC1 | · | -5 | 0.97 | · | 1.1 | 3 | ·
COC(=O)Cn1cc(/C=C2\C(=O)NC(=O)N(c3ccccc3)C2=O)c2ccccc21 | · | 37* | 0.98 | · | 0.63 | 2 | · | hIAP act confirm=34
CN1C(=O)C(=Cc2ccc(N3CCCCCC3)o2)C(=O)N(C)C1=S | 0.7 | 1 | 0.57 | 27 | 0.99 | 43* | ·
CN1CCCN(C(=O)COc2cccc(C(F)(F)F)c2)CC1 | · | -7 | 0.91 | · | 1.1 | 9 | ·
Cc1ccc(CN2C3CCCC2CC(NC(=S)NCc2ccccc2)C3)cc1 (centres undefined) | 4.2* | -100 | 4.5* | -320 | 2 | -353 | -188
O=C(COc1ccc2ccc(=O)oc2c1)N1C[C@H]2C[C@@H](C1)c1cccc(=O)n1C2 | · | 9 | 1 | · | 0.91 | -5 | ·
Nc1ncc([N+](=O)[O-])s1 | · | -17 | 0.57 | · | 1.2 | 43* | ·
CC(C)(C)c1cc(C=C(C#N)C#N)cc(C(C)(C)C)c1O | · | 20 | 0.76 | · | 0.8 | 24 | ·

Screens (PubChem BioAssay)
